The results in this text go back to ChEMBL document CHEMBL1154352, “Toll-like receptor 7 selective synthetic oligoribonucleotide agonists: synthesis and structure-activity relationship studies” (J Med Chem, 2009).

Experiment [1] deals with PBMC. Nature of the experiment: Immunomodulatory activity in human PBMC assessed as induction of IFNalpha after 24 hrs. The experiment is classed as functional, cell-based. The procedure, abridged: (§1)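 Human PBMCs plated at 5 × 10^6 cells/mL; compounds dissolved in PBS added at various concentrations, 37 °C for 24 h. Supernatant cytokines/chemokines quantified with human Luminex multiplex kit.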

The subject of experiment [2] is PBMC. Nature of the experiment: Immunomodulatory activity in human PBMC assessed as induction of IP10 after 24 hrs. The class given is functional, cell-based. The procedure, abridged:
as §1

Experiment [3] relates to PBMC. In words: Immunomodulatory activity in human PBMC assessed as induction of IL12 after 24 hrs. The experiment is classed as functional, cell-based. The procedure, abridged:
as §1

The test system of experiment [4] is PBMC. Nature of the experiment: Immunomodulatory activity in human PBMC assessed as induction of TNFalpha after 24 hrs. The class given is functional, cell-based. The procedure, abridged:
as §1

For experiment [5], the system named is PBMC. In words: Immunomodulatory activity in human PBMC assessed as induction of IL1-beta after 24 hrs. The experiment is classed as functional, cell-based. The procedure, abridged:
as §1

The subject of experiment [6] is PBMC. In words: Immunomodulatory activity in human PBMC assessed as induction of MIP1alpha after 24 hrs. The experiment is classed as functional, cell-based. The procedure, abridged:
as §1

Experiment [7] has as its system PBMC. Nature of the experiment: Immunomodulatory activity in human PBMC assessed as induction of IL10 after 24 hrs. The experiment is classed as functional, cell-based. The procedure, abridged:
as §1

Experiment [8] deals with PBMC. In words: Immunomodulatory activity in human PBMC assessed as induction of MCP1 after 24 hrs. The class given is functional, cell-based. The procedure, abridged: as §1
In experiment [9] the test system is PBMC. Nature of the experiment: Immunomodulatory activity in human PBMC assessed as induction of MIP1beta after 24 hrs. The class given is functional, cell-based. The procedure, abridged: as §1
In the next experiment the test system is Mus musculus. Nature of the experiment: Immunomodulatory activity in TLR7 knockout C57BL/6 mouse assessed as induction of IL12 release at 10 mg/kg, sc after 2 hrs by ELISA. The experiment is classed as functional, organism-based. Details: dose 10 mg/kg. The procedure, abridged: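 Male 8-week-old TLR9-/-, TLR7-/- or MyD88-/- mice on C57BL/6 background, n=3; single subcutaneous 10 mg/kg dose. Blood collected 2 h later by retro-orbital bleeding; serum IL-12 by ELISA.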

Each structure is given as a SMILES string. Calls of active or inactive are those of the source. No cut-off for these calls is given here.

Consider `Nc1ccn([C@@H]2O[C@H](COP(=O)(S)O[C@H]3[C@@H](O)[C@H](n4cnc5c(N)ncnc54)O[C@@H]3CO)[C@@H](OP(=O)(S)OC[C@H]3O[C@@H](n4ccc(=O)[nH]c4=O)[C@H](O)[C@@H]3OP(=O)(S)OC[C@H]3O[C@@H](n4ccc5c(=O)[nH]c(N)nc54)[C@H](O)[C@@H]3OP(=O)(S)OC[C@H]3O[C@@H](n4ccc(N)nc4=O)[C@H](O)[C@@H]3OP(=O)(S)OC[C@H]3O[C@@H](n4ccc5c(=O)[nH]c(N)nc54)[C@H](O)[C@@H]3OP(=O)(S)OC[C@H]3O[C@@H](n4cnc5c(N)ncnc54)[C@H](O)[C@@H]3OP(=O)(S)OC[C@H]3O[C@@H](n4ccc5c(=O)[nH]c(N)nc54)[C@H](O)[C@@H]3OP(=O)(S)OC[C@H]3O[C@@H](n4ccc(N)nc4=O)[C@H](O)[C@@H]3OP(=O)(S)OC[C@H]3O[C@@H](n4ccc(=O)[nH]c4=O)[C@H](O)[C@@H]3OP(=O)(S)OC[C@H]3O[C@@H](n4ccc(=O)[nH]c4=O)[C@H](O)[C@@H]3OP(=O)(S)OCC(O)COP(=O)(S)O[C@H]3[C@@H](O)[C@H](n4ccc(=O)[nH]c4=O)O[C@@H]3COP(=O)(S)O[C@H]3[C@@H](O)[C@H](n4ccc(=O)[nH]c4=O)O[C@@H]3COP(=O)(S)O[C@H]3[C@@H](O)[C@H](n4ccc(N)nc4=O)O[C@@H]3COP(=O)(S)O[C@H]3[C@@H](O)[C@H](n4ccc5c(=O)[nH]c(N)nc54)O[C@@H]3COP(=O)(S)O[C@H]3[C@@H](O)[C@H](n4cnc5c(N)ncnc54)O[C@@H]3COP(=O)(S)O[C@H]3[C@@H](O)[C@H](n4ccc5c(=O)[nH]c(N)nc54)O[C@@H]3COP(=O)(S)O[C@H]3[C@@H](O)[C@H](n4ccc(N)nc4=O)O[C@@H]3COP(=O)(S)O[C@H]3[C@@H](O)[C@H](n4ccc5c(=O)[nH]c(N)nc54)O[C@@H]3COP(=O)(S)O[C@H]3[C@@H](O)[C@H](n4ccc(=O)[nH]c4=O)O[C@@H]3COP(=O)(S)O[C@H]3[C@@H](O)[C@H](n4ccc(N)nc4=O)O[C@@H]3COP(=O)(S)O[C@H]3[C@@H](O)[C@H](n4cnc5c(N)ncnc54)O[C@@H]3CO)[C@H]2O)c(=O)n1` (stereo not given in full), for which the Activity result in the experiment with PBMC [1], in the experiment with PBMC [2], in the experiment with PBMC [3], in the experiment on PBMC [4], in the experiment on PBMC [5] and with PBMC [6] was “Dose-dependent effect” each time. Also, the Activity result in the experiment with PBMC [7], with PBMC [8] and with PBMC [9] was “Dose-dependent effect” each time. In addition, the result in the experiment on Mus musculus was inactive.
